ChEMBL document CHEMBL3875227, “Electrophilic Helical Peptides That Bond Covalently, Irreversibly, and Selectively in a Protein-Protein Interaction Site” (ACS Med Chem Lett, 2017)
The source made the active and inactive calls. The rule behind the calls is not given here.

Tests used:
[1] = target: T1, Bcl-2-related protein A1 (Homo sapiens) (UniProt Q16548); assay: Binding affinity to recombinant human C-terminal His6-tagged Bcl2A1 (1 to 152 residues) expressed in Escherichia coli assessed as adduct formation at 25 uM measured after 5 hrs by LC-MS analysis
T1 sequence (whole entry): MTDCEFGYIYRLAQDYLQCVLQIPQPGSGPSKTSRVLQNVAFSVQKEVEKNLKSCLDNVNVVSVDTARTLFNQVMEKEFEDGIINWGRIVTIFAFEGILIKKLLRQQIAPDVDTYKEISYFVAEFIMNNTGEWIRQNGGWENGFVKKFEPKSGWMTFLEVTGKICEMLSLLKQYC
How it was run: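 Bcl2A1 (5 μM) reacted with electrophilic peptide (25 μM) at pH 7.2 for 5 h. Protein adducts analysed by mass spectrometry.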

[2] = Cellular uptake in human U937 cells at 10 uM measured after 4 hrs by flow cytometry; assay type: ADME, cell-based; details: u-937, 4 h
[3] = Drug uptake in mitochondria of human U937 cells at 1 uM measured after 4 hrs using FITC-labeled compound by Hoechst and MitoTracker Deep Red dye-based confocal live cell microscopy; assay type: ADME; details: u-937, 4 h
How it was run: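 Live U937 lymphoma cells given FITC-labelled peptide (1 μM) for 4 h. Nuclei stained with Hoechst and mitochondria with MitoTracker; colocalization imaged by confocal microscopy.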

[4] = target: T1, Bcl-2-related protein A1 (Homo sapiens); assay: Binding affinity to Bcl2A1 in human U937 cells assessed as Bcl2A1 modification at 5 to 50 uM measured after overnight incubation by Western blot analysis; assay type: cell-based; details: U-937
How it was run: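 Live U937 cells incubated with peptide for 24 h at 37 °C, then lysed. Covalent Bcl2A1 modification detected by Western blot.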

[5] = Metabolic stability in human serum at 25 uM measured up to 6 hrs; assay type: ADME
[6] = target: T2, Bcl-2-related protein A1 (Homo sapiens, UniProt Q16548); assay: Inhibition of FITC-betaA-DIIRNIARHLAQVGDSMRSI-NH2 binding to recombinant human Bcl2A1 (1 to 152 residues) BH3 binding site expressed in Escherichia coli measured after 2 hrs by fluorescence polarization assay; details: for Ki: read-out: Ki(app)
T2 sequence (Q16548 whole entry): T1 sequence (whole entry)
How it was run: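 Competitive fluorescence polarization: Bcl2A1 (15 nM) with FITC-Bid tracer (5 nM), protein/tracer 3:1 to keep fluorescence measurable, exposed to increasing peptide concentrations for 2 h. IC50 read from inhibition curves; apparent Ki derived from it.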

[7] = target: T1, Bcl-2-related protein A1 (Homo sapiens); details: 500 nM
[8] = target: T1, Bcl-2-related protein A1 (Homo sapiens); details: 500 nM; remark: listed apart in the source
[9] = Stability of the compound in DTT buffer at 50 uM and pH 7.2 measured after 1 to 17 hrs by mass spectra analysis; assay type: physicochemical; details: pH 7.2, 50 µM
How it was run: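 Peptide held in 1 mM dithiothreitol over several hours to follow its integrity.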

[10] = target: T1, Bcl-2-related protein A1 (Homo sapiens); assay: Reversible inhibition of FITC-betaA-DIIRNIARHLAQVGDSMRSI-NH2 binding to recombinant human Bcl2A1 (1 to 152 residues) BH3 binding site expressed in Escherichia coli preincubated for 1 hr with 2 fold diluted Bcl2A1 prior to FITC-betaA-DIIRNIARHLAQVGDSMRSI-NH2 addition measured every minute over 3.5 hrs by fluorescence polarization assay
How it was run: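 Bcl2A1 2-fold serially diluted (250 to 0.25 nM), preincubated 1 h with peptide at several protein/peptide ratios. FITC-Bid (5 nM) then added and fluorescence polarization recorded as titration binding curves. Buffer in place of peptide as control.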

[11] = target: T1, Bcl-2-related protein A1 (Homo sapiens); assay: Binding affinity to Bcl2A1 (unknown origin) overexpressed in human HeLa cells at 50 uM measured after 24 hrs by Western blot analysis; assay type: cell-based

SMILES	Activity [1]	Activity [4]	Stability [5]	IC50 [6]	Ki [6]	also measured
C#CC(=O)NC[C@H](NC(=O)[C@@H](NC(C)=O)[C@@H](C)CC)C(=O)N[C@H](C(=O)N[C@@H](C)C(=O)N[C@@H](CCC(N)=O)C(=O)N[C@@H](CCC(=O)O)C(=O)N[C@@H](CC(C)C)C(=O)N[C@@H](CCCNC(=N)N)C(=O)N[C@@]1(C)CCCC=CCCC[C@@](C)(C(=O)N[C@@H](Cc2ccccc2)C(=O)N[C@@H](CC(N)=O)C(=O)N[C@@H](C)C(=O)N[C@@H](Cc2ccc(O)cc2)C(=O)N[C@@H](Cc2ccc(O)cc2)C(=O)N[C@@H](C)C(=O)N[C@@H](CCCNC(=N)N)C(=O)N[C@@H](CCCNC(=N)N)C(N)=O)NC(=O)[C@H](CC(=O)O)NC(=O)CNC(=O)[C@H]([C@@H](C)CC)NC1=O)[C@@H](C)CC	Active					
C=CC(=O)NC[C@H](NC(=O)[C@@H](NC(=O)CCCCCNC(=O)c1cc(N=C=S)ccc1-c1c2ccc(=O)cc-2oc2cc(O)ccc12)[C@@H](C)CC)C(=O)N[C@H](C(=O)N[C@@H](C)C(=O)N[C@@H](CCC(N)=O)C(=O)N[C@@H](CCC(=O)O)C(=O)N[C@@H](CC(C)C)C(=O)N[C@@H](CCCNC(=N)N)C(=O)N[C@@]1(C)CCCC=CCCC[C@@](C)(C(=O)N[C@@H](Cc2ccccc2)C(=O)N[C@@H](CC(N)=O)C(=O)N[C@@H](C)C(=O)N[C@@H](Cc2ccc(O)cc2)C(=O)N[C@@H](Cc2ccc(O)cc2)C(=O)N[C@@H](C)C(=O)N[C@@H](CCCNC(=N)N)C(=O)N[C@@H](CCCNC(=N)N)C(N)=O)NC(=O)[C@H](CC(=O)O)NC(=O)CNC(=O)[C@H]([C@@H](C)CC)NC1=O)[C@@H](C)CC						Drug uptake [2]: Active; Drug uptake [3]: Active
CC[C@H](C)[C@H](NC(C)=O)C(=O)N[C@@H](CNC(=O)CCl)C(=O)N[C@H](C(=O)N[C@@H](C)C(=O)N[C@@H](CCC(N)=O)C(=O)N[C@@H](CCC(=O)O)C(=O)N[C@@H](CC(C)C)C(=O)N[C@@H](CCCNC(=N)N)C(=O)N[C@@]1(C)CCCC=CCCC[C@@](C)(C(=O)N[C@@H](Cc2ccccc2)C(=O)N[C@@H](CC(N)=O)C(=O)N[C@@H](C)C(=O)N[C@@H](Cc2ccc(O)cc2)C(=O)N[C@@H](Cc2ccc(O)cc2)C(=O)N[C@@H](C)C(=O)N[C@@H](CCCNC(=N)N)C(=O)N[C@@H](CCCNC(=N)N)C(N)=O)NC(=O)[C@H](CC(=O)O)NC(=O)CNC(=O)[C@H]([C@@H](C)CC)NC1=O)[C@@H](C)CC	Active					

Now from value to molecule, other results behind:

Activity [1]	Activity [4]	Stability [5]	IC50 [6]	Ki [6]	SMILES	also measured
	Active	Stable	8.5 nM	< 0.1 nM	C=CC(=O)NC[C@H](NC(=O)[C@@H](NC(C)=O)[C@@H](C)CC)C(=O)N[C@H](C(=O)N[C@@H](C)C(=O)N[C@@H](CCC(N)=O)C(=O)N[C@@H](CCC(=O)O)C(=O)N[C@@H](CC(C)C)C(=O)N[C@@H](CCCNC(=N)N)C(=O)N[C@@]1(C)CCCC=CCCC[C@@](C)(C(=O)N[C@@H](Cc2ccccc2)C(=O)N[C@@H](CC(N)=O)C(=O)N[C@@H](C)C(=O)N[C@@H](Cc2ccc(O)cc2)C(=O)N[C@@H](Cc2ccc(O)cc2)C(=O)N[C@@H](C)C(=O)N[C@@H](CCCNC(=N)N)C(=O)N[C@@H](CCCNC(=N)N)C(N)=O)NC(=O)[C@H](CC(=O)O)NC(=O)CNC(=O)[C@H]([C@@H](C)CC)NC1=O)[C@@H](C)CC	inhibition [7]: Active; T1/2 [8]: 28 min; Stability [9]: Stable
	Active	Stable	110 nM	32 nM	CC[C@H](C)[C@H](NC(C)=O)C(=O)N[C@@H](Cc1c[nH]c2ccccc12)C(=O)N[C@H](C(=O)N[C@@H](C)C(=O)N[C@@H](CCC(N)=O)C(=O)N[C@@H](CCC(=O)O)C(=O)N[C@@H](CC(C)C)C(=O)N[C@@H](CCCNC(=N)N)C(=O)N[C@@]1(C)CCCC=CCCC[C@@](C)(C(=O)N[C@@H](Cc2ccccc2)C(=O)N[C@@H](CC(N)=O)C(=O)N[C@@H](C)C(=O)N[C@@H](Cc2ccc(O)cc2)C(=O)N[C@@H](Cc2ccc(O)cc2)C(=O)N[C@@H](C)C(=O)N[C@@H](CCCNC(=N)N)C(=O)N[C@@H](CCCNC(=N)N)C(N)=O)NC(=O)[C@H](CC(=O)O)NC(=O)CNC(=O)[C@H]([C@@H](C)CC)NC1=O)[C@@H](C)CC	inhibition [10]: Active; Activity [11]: Active
